Our source for the ED50, Ki and IC50 values is ChEMBL document CHEMBL1125363, “Novel piperidine sigma receptor ligands as potential antipsychotic drugs” (J Med Chem, 1992).

Each structure is given as a SMILES string. A value given as a limit tells only on which side of the number the result lay.

For assay [1], the species on record is Mus musculus. Nature of the assay: Oral potency tested by using anti-mescaline test. It is filed as functional. Summed up: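 Mice; mescaline was given to evoke hallucinogen-type behaviour, and the test compound was dosed orally to antagonise it. Potency is the ED50 in mg/kg po. Some ED50s are the average of three measurements.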
For assay [2], the target named is Serotonin 2 (5-HT2) receptor (Mus musculus, UniProt Q02152+P34968+P35363). Nature of the assay: In vitro binding affinity for serotonin 5-hydroxytryptamine (5-HT) 2 receptors. Format: protein assay.
Assay [3] deals with D(2) dopamine receptor (Mus musculus, UniProt P61168). The assay can be described thus: In vitro binding affinity towards dopamine receptor D2.
Sequence of D(2) dopamine receptor (P61168 whole entry): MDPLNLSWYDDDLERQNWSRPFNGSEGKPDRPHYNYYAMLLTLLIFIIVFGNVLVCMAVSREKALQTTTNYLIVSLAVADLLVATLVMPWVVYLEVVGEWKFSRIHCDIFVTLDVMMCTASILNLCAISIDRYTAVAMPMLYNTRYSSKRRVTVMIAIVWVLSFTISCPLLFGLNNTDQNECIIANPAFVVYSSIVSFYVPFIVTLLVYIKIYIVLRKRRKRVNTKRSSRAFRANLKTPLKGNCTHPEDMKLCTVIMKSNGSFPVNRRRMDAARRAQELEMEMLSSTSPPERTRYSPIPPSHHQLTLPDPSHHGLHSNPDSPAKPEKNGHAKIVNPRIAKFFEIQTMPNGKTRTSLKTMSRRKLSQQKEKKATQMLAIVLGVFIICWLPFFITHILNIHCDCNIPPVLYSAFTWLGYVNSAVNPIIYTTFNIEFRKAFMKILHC
Assay [4] addresses Sigma non-opioid intracellular receptor 1 (Mus musculus, UniProt O55242). Nature of the assay: In vitro binding affinity for the mouse sigma opioid receptor.

Sequence of Sigma non-opioid intracellular receptor 1 (O55242 whole entry): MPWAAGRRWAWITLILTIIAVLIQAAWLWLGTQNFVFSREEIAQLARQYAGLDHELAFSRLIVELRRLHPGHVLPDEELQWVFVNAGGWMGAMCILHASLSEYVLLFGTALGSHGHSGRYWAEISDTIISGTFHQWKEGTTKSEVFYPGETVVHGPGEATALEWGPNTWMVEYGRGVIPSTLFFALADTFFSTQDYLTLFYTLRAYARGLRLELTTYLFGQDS

Broadly, the ED50 is the midpoint of the dose-response relation. By Ki is commonly meant the equilibrium dissociation constant of an inhibitor or competing ligand from its target. A higher Ki goes with lower affinity. What is called IC50 is the concentration that gives 50% inhibition. A higher IC50 goes with weaker potency. Take `O=C(CC1CCN(Cc2ccccc2)CC1)c1ccc(-c2ccccc2)cc1`: it took a dose of 30 mg/kg to reach the 50% effect level in assay [1] (ED50). The Ki in assay [2] was over 0.1 µM; in assay [4] it was 0.033 µM. In assay [3], this compound registered an IC50 of 3.01 µM.

In assay [1], `CS(=O)(=O)c1ccc(OCC2CCN(CC3CC3)CC2)cc1` yielded an ED50 of over 30 mg/kg. The Ki worked out at 1.135 µM in assay [2] and 0.053 µM in assay [4]. In addition, the IC50 in assay [3] is over 10 µM.

The compound `O.OC(CC1CCN(Cc2ccccc2)CC1)c1cccs1` (stereo unspecified) returned an ED50 in assay [1] of over 30 mg/kg. Also, the Ki in assay [2] was 0.446 µM; in assay [4] it was 0.005 µM. In assay [3], this compound had an IC50 of 3.72 µM.

As for `Cl.Oc1ccc(CN2CCC(COCc3ccc(F)cc3)CC2)cc1`, in assay [1], the ED50 was over 10 mg/kg. Also, the Ki in assay [2] was found to be 0.5 µM; in assay [4], 0.007 µM. The compound further gave an IC50 in assay [3] of 3.13 µM.

On to `COc1ccc(C(O)CC2CCN(Cc3ccccc3)CC2)cc1.Cl` (stereo unspecified), for which the ED50 in assay [1] is over 30 mg/kg. Moreover, the Ki amounted to 0.187 µM in assay [2] and 0.02 µM in assay [4]. The IC50 in assay [3] was over 10 µM.

Take `CSc1ccc(C(O)CC2CCN(Cc3ccccc3)CC2)cc1` (stereo unspecified): the ED50 in assay [1] is over 30 mg/kg. The Ki in assay [2] is over 0.1 µM; in assay [4] it was 0.01 µM. The IC50 in assay [3] was found to be 7.63 µM.

As to `CSc1ccc(OCC2CCN(CC3CC3)CC2)cc1.Cl`, the ED50 in assay [1] was over 30 mg/kg. Moreover, the results for the Ki in assay [2] and in assay [4] were 0.114 µM and 0.007 µM, respectively. The IC50 in assay [3] was 1.98 µM.

`Cl.Fc1c(F)c(F)c(OCC2CCN(CC3CC3)CC2)c(F)c1F` gave an ED50 in assay [1] of 26.2 mg/kg. Moreover, the Ki in assay [2] amounted to 3.356 µM; in assay [4], 0.01 µM. For the same compound, the IC50 in assay [3] worked out at 5.68 µM.

`COC(=O)c1ccc(COCC2CCN(Cc3ccccc3)CC2)cc1.Cl.O`: the ED50 in assay [1] was over 30 mg/kg. Also, the Ki in assay [2] was over 10 µM; in assay [4] it was 0.015 µM. The compound also came in with an IC50 in assay [3] of 0.97 µM.

In turn, `Fc1ccc(COCC2CCN(Cc3ccccc3)CC2)cc1.O=C(O)/C=C\C(=O)O` came in with an ED50 in assay [1] of 14 mg/kg. For the same compound, the Ki in assay [2] worked out at 0.272 µM; in assay [4], 0.002 µM. Also, the IC50 in assay [3] was found to be 3.9 µM.

Take `Fc1ccc(OCC2CCN(Cc3ccncc3)CC2)cc1.O`: it took a dose of 1.1 mg/kg to reach the 50% effect level in assay [1] (ED50). The figures for the Ki in assay [2] and in assay [4] were 0.031 µM and 0.007 µM, respectively. Besides, in assay [3], the IC50 was determined as 2.75 µM.

In assay [1], `Fc1ccc(OCC2CCN(Cc3ccc4ccccc4c3)CC2)cc1` came in with an ED50 of 1.7 mg/kg. Also, the inhibition constant Ki in assay [2] was determined as 0.118 µM; in assay [4], 0.051 µM. The compound also gave an IC50 in assay [3] of 4.34 µM.

Compound `O.O=C(CC1CCN(CCc2c[nH]c3ccccc23)CC1)c1ccc(F)cc1` came in with an ED50 in assay [1] of under 10 mg/kg. Also, the Ki in assay [2] was found to be 0.0036 µM; in assay [4], 0.026 µM. This compound had an IC50 in assay [3] of 0.007 µM.

Turning to `O.O=C(CC1CCN(Cc2ccccc2)CC1)c1ccc(C(F)(F)F)cc1`, the ED50 in assay [1] was over 10 mg/kg. The Ki in assay [2] is over 1 µM; in assay [4] it was 0.01 µM. Further, the IC50 in assay [3] came out at 4.67 µM.

With `O.c1ccc2c(OCC3CCN(CC4CC4)CC3)ccnc2c1`, the ED50 in assay [1] stood at 19.2 mg/kg. Further, the Ki was over 0.1 µM in assay [2] and 0.05 µM in assay [4]. The same compound returned an IC50 in assay [3] of 4.85 µM.

In the case of `O=C(Cc1ccc(F)cc1)CC1CCN(Cc2ccccc2)CC1.O=C(O)/C=C\C(=O)O`, in assay [1], the ED50 is over 30 mg/kg. The Ki in assay [2] was 0.316 µM; in assay [4] it was 0.003 µM. Further, in assay [3], the IC50 came out at 1.1 µM.

`Br.CN(C)c1ccc(C(=O)CC2CCN(CC3CC3)CC2)cc1.O` displayed an ED50 in assay [1] of 30 mg/kg. The Ki in assay [2] amounted to 0.559 µM; in assay [4], 0.033 µM. In assay [3], this compound came in with an IC50 of over 10 µM.

With `O.OC(CC1CCN(Cc2ccccc2)CC1)c1ccco1` (stereo unspecified), the median effective dose (ED50) in assay [1] was over 30 mg/kg. For the same compound, the Ki in assay [2] was 1.323 µM; in assay [4] it was 0.011 µM. The same compound came in with an IC50 in assay [3] of over 10 µM.

Compound `O=C(CC1CCN(CCc2ccc(Cl)cc2)CC1)c1ccc(F)cc1` had an ED50 in assay [1] of 1.8 mg/kg. Besides, the Ki in assay [2] was 0.0084 µM; in assay [4] it was 0.005 µM. The compound also returned an IC50 in assay [3] of 0.014 µM.
